Assay results taken from ChEMBL document CHEMBL1144824, “Oximes: metabolic activation and structure-allergenic activity relationships” (J Med Chem, 2008).

Legend:
[1] = Dermal toxicity in CBA/Ca mouse assessed as skin sensitization stimulation index by measuring increase in [3H]thymidine incorporation at 10% w/v administered on ear dorsum by local lymph node assay relative to control; parameters: species or system Skin of body; conditions: in vivo, topical_or_ocular
Method in brief: (§1)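 Female CBA/Ca mice, 8 weeks, n = 3 or 4 per group, 25 µL of test compound in vehicle per OECD 429 LLNA; vehicle-only controls. Day 5: 250 µL PBS with 20 µCi [3H]thymidine i.v. After 5 h, draining auricular nodes were pooled per group, cells suspended and counted by β-scintillation. SI = mean dpm/node of test group over control; SI above 3 counted positive.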

[2] = system: Mus musculus; test: Dermal toxicity in CBA/Ca mouse assessed as skin sensitization stimulation index by measuring increase in [3H]thymidine incorporation at 5% w/v administered on ear dorsum by local lymph node assay relative to control; assay type: organism-based, Skin of body; conditions: in vivo, topical_or_ocular; method in brief: as §1
[3] = organism: Mus musculus; test: Dermal toxicity in CBA/Ca mouse assessed as drug level inducing 3 times increase in skin sensitization stimulation index by measuring [3H]thymidine incorporation relative to control; assay type: organism-based; conditions: in vivo
Method in brief: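 Local lymph node assay per OECD Guideline 429 in female CBA/Ca mice, 8 weeks old, groups of 3 or 4. Each mouse got 25 µL of test compound in vehicle; controls got vehicle alone. Five days after first treatment, mice were dosed i.v. with 20 µCi [3H]thymidine in PBS. Auricular lymph nodes were pooled per group 5 h later and counted by β-scintillation. Value is the concentration giving SI (test/control) of 3.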

[4] = system: Mus musculus; test: Dermal toxicity in CBA/Ca mouse assessed as skin sensitization stimulation index by measuring increase in [3H]thymidine incorporation at 1% w/v administered on ear dorsum by local lymph node assay relative to control; assay type: organism-based, Skin of body; conditions: in vivo, topical_or_ocular; method in brief: as §1
[5] = system: Mus musculus; test: Dermal toxicity in CBA/Ca mouse assessed as skin sensitization stimulation index by measuring increase in [3H]thymidine incorporation at 0.1% w/v administered on ear dorsum by local lymph node assay relative to control; assay type: organism-based, Skin of body; conditions: in vivo, topical_or_ocular; method in brief: as §1
[6] = system: Mus musculus; test: Dermal toxicity in CBA/Ca mouse assessed as skin sensitization stimulation index by measuring increase in [3H]thymidine incorporation at 20% w/v administered on ear dorsum by local lymph node assay relative to control; assay type: organism-based, Skin of body; conditions: in vivo, topical_or_ocular; method in brief: as §1

| SMILES | Activity [1] | Activity [2] | Activity [3] [mM] | Activity [4] | Activity [5] | Activity [6] |
| --- | --- | --- | --- | --- | --- | --- |
| CC1=CCCC/C1=N\O | 7.91 | 5.03 | 160 | 2.36 | 1 | 11.3 |
| O/N=C\c1ccccc1 | 2.33 | 1.55 | > 1700 | 1.8 | 1.75 | 2.56 |
| O/N=C1/C=CCCC1 | – | 7.6 | 55 | 4.1 | 1.54 | – |
| CC1=C/C(=N/O)CCC1 | 5.34 | 5.06 | 180 | 2.1 | 0.76 | 7.3 |
| C/C=C/C(CC)=N/O | 3.34 | 1.69 | 790 | 0.99 | 0.99 | 6.62 |
| CC1=C(C)/C(=N/O)CCC1 | 1.16 | 1.43 | > 1400 | 1.24 | 1.1 | 1.3 |
| ON=C1CCCCC1 [CYCLOHEXANONE OXIME] | 1.17 | 0.77 | > 1800 | 0.9 | 0.96 | 0.84 |
